Data published in ChEMBL document CHEMBL4813921, “Optimization of WZ4003 as NUAK inhibitors against human colorectal cancer” (Eur J Med Chem, 2021).
Active and inactive are the calls of the source. The calls are words filed in the database; no cut-off is given here.

Assays:
U2OS [1] = test: Antiproliferative activity against human U2OS cells assessed as reduction in cell viability at 10 uM measured after 1 to 5 days by MTT assay; assay type: functional; conditions: time 1-5 day
In short: (§1)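 MTT viability read daily over 1–5 days of exposure to 10 μM compound; mean ± SD, n = 3.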

[2] = target: T1, NUAK family SNF1-like kinase 2 (Homo sapiens) (UniProt Q9H093); test: Inhibition of NUAK2 (unknown origin) at 10 uM using CHKtide as substrate in presence of ATP measured after 60 mins by ADP-Glo assay
T1 sequence (whole entry): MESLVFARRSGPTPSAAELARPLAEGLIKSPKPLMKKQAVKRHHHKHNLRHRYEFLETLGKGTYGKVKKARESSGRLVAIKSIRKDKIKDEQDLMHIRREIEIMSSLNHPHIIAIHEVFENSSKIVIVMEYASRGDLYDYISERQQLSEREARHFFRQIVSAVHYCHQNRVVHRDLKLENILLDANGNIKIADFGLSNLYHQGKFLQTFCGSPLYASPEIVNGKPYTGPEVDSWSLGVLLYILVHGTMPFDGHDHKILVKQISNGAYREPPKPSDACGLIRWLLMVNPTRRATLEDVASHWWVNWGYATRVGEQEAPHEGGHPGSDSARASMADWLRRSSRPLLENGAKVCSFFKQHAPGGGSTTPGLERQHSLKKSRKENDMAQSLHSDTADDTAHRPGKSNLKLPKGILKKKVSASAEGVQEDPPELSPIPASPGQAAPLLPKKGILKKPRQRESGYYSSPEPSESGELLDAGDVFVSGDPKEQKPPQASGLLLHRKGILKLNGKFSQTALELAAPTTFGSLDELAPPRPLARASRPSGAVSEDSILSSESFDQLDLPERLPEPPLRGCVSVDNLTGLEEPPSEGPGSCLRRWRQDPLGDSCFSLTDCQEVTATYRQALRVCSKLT

[3] = target: T2, NUAK family SNF1-like kinase 1 (Homo sapiens) (UniProt O60285); test: Inhibition of NUAK1 (unknown origin) at 10 uM using CHKtide as substrate in presence of ATP measured after 60 mins by ADP-Glo assay
T2 sequence (whole entry): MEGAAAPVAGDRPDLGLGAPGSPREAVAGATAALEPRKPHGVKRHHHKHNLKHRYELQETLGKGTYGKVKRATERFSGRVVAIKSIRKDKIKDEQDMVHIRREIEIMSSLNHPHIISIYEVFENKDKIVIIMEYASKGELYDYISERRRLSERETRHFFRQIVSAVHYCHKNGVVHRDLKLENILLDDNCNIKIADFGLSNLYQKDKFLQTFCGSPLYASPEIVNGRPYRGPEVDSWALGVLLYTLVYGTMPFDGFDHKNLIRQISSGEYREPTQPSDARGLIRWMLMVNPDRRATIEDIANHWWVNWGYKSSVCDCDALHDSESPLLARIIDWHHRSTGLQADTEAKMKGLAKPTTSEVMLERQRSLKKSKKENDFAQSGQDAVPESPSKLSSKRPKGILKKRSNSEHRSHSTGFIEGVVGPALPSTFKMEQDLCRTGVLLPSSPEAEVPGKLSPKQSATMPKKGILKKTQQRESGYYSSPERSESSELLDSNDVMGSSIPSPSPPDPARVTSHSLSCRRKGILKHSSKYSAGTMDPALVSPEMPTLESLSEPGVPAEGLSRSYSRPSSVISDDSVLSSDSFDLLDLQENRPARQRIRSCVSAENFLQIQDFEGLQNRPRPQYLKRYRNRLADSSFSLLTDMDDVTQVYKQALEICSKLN

HCT-116 [4] = test: Induction of apoptosis in human HCT-116 cells assessed as early apoptotic cells at 10 uM measured after 48 hrs by Annexin V-FITC/PI staining based flow cytometry method (reference value: 0.8%); assay type: functional
U2OS [5] = test: Induction of apoptosis in human U2OS cells assessed as necrotic cells at 10 uM measured after 48 hrs by Annexin V-FITC/PI staining based flow cytometry method (reference value: 0.4%); assay type: functional
SW480 [6] = test: Induction of apoptosis in human SW480 cells assessed as late apoptotic cells at 10 uM measured after 48 hrs by Annexin V-FITC/PI staining based flow cytometry method (reference value: 2.8%); assay type: functional
U2OS [7] = test: Induction of apoptosis in human U2OS cells assessed as late apoptotic cells at 10 uM measured after 48 hrs by Annexin V-FITC/PI staining based flow cytometry method (reference value: 1.3%); assay type: functional
SW480 [8] = test: Induction of apoptosis in human SW480 cells assessed as viable cells at 10 uM measured after 48 hrs by Annexin V-FITC/PI staining based flow cytometry method (reference value: 93.2%); assay type: functional; conditions: read-out: Activity
SW480 [9] = test: Induction of apoptosis in human SW480 cells assessed as necrotic cells at 10 uM measured after 48 hrs by Annexin V-FITC/PI staining based flow cytometry method (reference value: 1.4%); assay type: functional
HCT-116 [10] = test: Induction of apoptosis in human HCT-116 cells assessed as late apoptotic cells at 10 uM measured after 48 hrs by Annexin V-FITC/PI staining based flow cytometry method (reference value: 1.6%); assay type: functional
HCT-116 [11] = test: Antiproliferative activity against human HCT-116 cells assessed as reduction in cell viability at 10 uM measured after 1 to 5 days by MTT assay relative to control; assay type: functional, cell-based; conditions: time 1-5 day; in short: as §1
U2OS [12] = test: Induction of apoptosis in human U2OS cells assessed as early apoptotic cells at 10 uM measured after 48 hrs by Annexin V-FITC/PI staining based flow cytometry method (reference value: 2.8%); assay type: functional
SW480 [13] = test: Antiproliferative activity against human SW480 cells at 2.5 to 10 uM measured after 48 hrs by EdU staining based assay; assay type: functional, cell-based; conditions: dose 2.5-10 µM
In short: (§2)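 Cells exposed to a range of compound concentrations for 48 h, then EdU click-chemistry staining with DAPI counterstain. Confocal high-content imaging; DAPI-positive nuclei counted as total and EdU-positive as proliferating.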

HCT-116 [14] = test: Induction of apoptosis in human HCT-116 cells assessed as necrotic cells at 10 uM measured after 48 hrs by Annexin V-FITC/PI staining based flow cytometry method (reference value: 2.2%); assay type: functional
U2OS [15] = test: Antiproliferative activity against human U2OS cells at 2.5 to 10 uM measured after 48 hrs by EdU staining based assay; assay type: functional, cell-based; conditions: dose 2.5-10 µM; in short: as §2
HCT-116 [16] = test: Induction of apoptosis in human HCT-116 cells assessed as viable cells at 10 uM measured after 48 hrs by Annexin V-FITC/PI staining based flow cytometry method (reference value: 95.4%); assay type: functional; conditions: read-out: Activity
SW480 [17] = test: Induction of apoptosis in human SW480 cells assessed as early apoptotic cells at 10 uM measured after 48 hrs by Annexin V-FITC/PI staining based flow cytometry method (reference value: 2.6%); assay type: functional
U2OS [18] = test: Induction of apoptosis in human U2OS cells assessed as viable cells at 10 uM measured after 48 hrs by Annexin V-FITC/PI staining based flow cytometry method (reference value: 95.5%); assay type: functional; conditions: read-out: Activity
SW480 [19] = test: Antiproliferative activity against human SW480 cells assessed as reduction in cell viability at 10 uM measured after 1 to 5 days by MTT assay relative to control; assay type: functional, cell-based; conditions: time 1-5 day; in short: as §1
HCT-116 [20] = test: Antiproliferative activity against human HCT-116 cells at 2.5 to 10 uM measured after 48 hrs by EdU staining based assay; assay type: functional, cell-based; conditions: dose 2.5-10 µM; in short: as §2

Row | Structure (SMILES) | inhibition at 10 µM (U2OS [1]) [%] | inhibition [2] | inhibition [3] | also measured
1 | CCC(=O)Nc1cccc(Oc2nc(Nc3ccc(N(CC)CC)cc3)ncc2Cl)c1 | 38.8 | 21.2% | 54.4% | 
2 | CCC(=O)Nc1cccc(Oc2nc(Nc3ccc(N(CC)CC)cc3OC)ncc2Cl)c1 | 8.69 | inactive | 10.8% | 
3 | CCC(=O)Nc1cccc(Oc2nc(Nc3ccc(N4CCN(C)CC4)cc3OC)ncc2Cl)c1 | 47.3 | 84.8% | 85.8% | Activity (HCT-116 [4]): 2.9%; Activity (U2OS [5]): 0.4%; Activity (SW480 [6]): 2.7%; Activity (U2OS [7]): 2.6%; viability at 10 µM (SW480 [8]): 94.5%; Activity (SW480 [9]): 0.8%; Activity (HCT-116 [10]): 13.7%; Activity (HCT-116 [11]): Active; Activity (U2OS [12]): 6.2%; Activity (SW480 [13]): Active; Activity (HCT-116 [14]): 3.2%; Activity (U2OS [15]): Active; viability at 10 µM (HCT-116 [16]): 80.2%; Activity (SW480 [17]): 2%; viability at 10 µM (U2OS [18]): 90.8%; Activity (SW480 [19]): Active; Activity (HCT-116 [20]): Active
4 | CCC(=O)Nc1cccc(Oc2nc(Nc3ccc(N4CCCCC4)cc3OC)ncc2Cl)c1 | 12.9 | inactive | 13.9% | 
5 | CCCN(CCC)c1ccc(Nc2ncc(Cl)c(Oc3cccc(NC(=O)CC)c3)n2)cc1 | 23.9 | inactive | 9.3% | 
6 | CCC(=O)Nc1cccc(Oc2nc(Nc3ccc(N4CCOCC4)cc3)ncc2Cl)c1 | 61.3 | 43.5% | 70.9% | 
7 | CCC(=O)Nc1cccc(Oc2nc(Nc3ccc(N4CCC(C)CC4)cc3)ncc2Cl)c1 | 44.2 | 24.8% | 13.4% | 
8 | CCC(=O)Nc1cccc(Oc2ccnc(Nc3ccc(N4CCN(C)CC4)cc3)n2)c1 | 24 | 48.8% | 85.6% | 
9 | CCC(=O)Nc1cccc(Oc2nc(Nc3ccc(N4CCC(C)CC4)cc3OC)ncc2Cl)c1 | 20.9 | inactive | 9.2% | 
10 | CCC(=O)Nc1cccc(Oc2nc(Nc3ccc(N4CCC(OC)CC4)cc3OC)ncc2Cl)c1 | 10.8 | inactive | 5.08% | 
11 | CCCN(CCC)c1ccc(Nc2ncc(Cl)c(Oc3cccc(NC(=O)CC)c3)n2)c(OC)c1 | 33.8 | inactive | inactive | 
12 | CCC(=O)Nc1cccc(Oc2nc(Nc3ccc(N4CCOCC4)cc3OC)ncc2Cl)c1 | 9.7 | 8.45% | 65.6% | 
13 | CCC(=O)Nc1cccc(Oc2nc(Nc3ccc(N4CCC(OC)CC4)cc3)ncc2Cl)c1 | 48.7 | 53.4% | 86.5% | 
14 | CCC(=O)Nc1cccc(Oc2nc(Nc3ccc(N4CCN(C)CC4)cc3Cl)ncc2Cl)c1 | 34.8 | 69.1% | 71.5% | 
15 | CCC(=O)Nc1cccc(Oc2nc(Nc3ccc(N4CCCCC4)cc3)ncc2Cl)c1 | 48.4 | 72.3% | 86% | 
16 | CCC(=O)Nc1cccc(Oc2nc(Nc3ccc(N(C)C)cc3OC)ncc2Cl)c1 | 4.83 | 15% | 80.6% | 
17 | Cc1nc(Nc2cnn(C3CCNCC3)c2)nc2c1N(C)C(=O)c1cc3ccccc3cc1N2C | 38.6 | 15.6% | 78.3% | 
18 | CCC(=O)Nc1cccc(Oc2nc(Nc3ccc(N4CCCC4)cc3OC)ncc2Cl)c1 | 18.5 | inactive | 25.8% | 
19 | CCC(=O)Nc1cccc(Oc2nc(Nc3ccc(N4CCCC4)cc3)ncc2Cl)c1 | 38.5 | inactive | inactive | 
20 | CCC(=O)Nc1cccc(Oc2nc(Nc3ccc(N(C)C)cc3)ncc2Cl)c1 | 60.3 | 31.7% | 72.6% | 
